Results reported in PMC8865112 (Journal of Enzyme Inhibition and Medicinal Chemistry, 2022).

Legend:
SGC7901/DDP [1] = assay: CCK-8 cell growth and sensitisation to DDP; type: cell-based, human
Summary of the method: (§1)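 Exponential-phase cells were trypsinised, diluted to 5 × 10^7/l and plated, then cultured 24 h at 37 °C. Test compound was added where indicated (DMF <0.2%), and DDP (saline stock 5.0 mM) was added 1 h later. After 72 h at 37 °C, CCK-8 was applied for 2 h and A450 was read. Live cells were calculated as % of the no-DDP, no-inhibitor control. Done in triplicate.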

COC1/DDP = assay: CCK-8 cell growth and sensitisation to DDP; type: cell-based, human
Summary of the method: as §1

SK-OV-3/DDP = assay: CCK-8 cell growth and sensitisation to DDP; type: cell-based, human; conditions: SK-OV-3/DDP cells versus SK-OV-3 cells
Summary of the method: as §1

SGC7901/DDP [2] = assay: Apoptosis percentages; type: cell-based, human; conditions: DDP alone 2.0 μM, EDEA alone 1.0 and 2.0 μM
A549/DDP [3] = assay: Apoptosis percentages; type: cell-based, human; conditions: DDP alone 2.0 μM, EDEA alone 1.0 and 2.0 μM
A549/DDP [4] = assay: CCK-8 cell growth and sensitisation to DDP; type: cell-based, human
Summary of the method: as §1

drug-resistant cancers = conditions: cited from earlier work

SMILES	IC50 value of DDP in resistant versus parental cells (SGC7901/DDP [1]) [fold]	IC50 value of DDP in resistant versus parental cells (COC1/DDP) [fold]	IC50 value of DDP in resistant versus parental cells (SK-OV-3/DDP) [fold]	effect of single agent on apoptosis percentages (SGC7901/DDP [2])	effect of single agent on apoptosis percentages (A549/DDP [3])	IC50 value of DDP in resistant versus parental cells (A549/DDP [4]) [fold]	level that sensitised drug-resistant cancers to DDP in vitro (drug-resistant cancers) [µM]
N.N.[Cl][Pt][Cl] [DDP, cisplatin]	~3	~4	~4	did not greatly alter	did not greatly alter	~7	
C=C(CC)C(=O)c1ccc(OCC(=O)O)c(Cl)c1Cl [EAA, ethacrynic acid]							~20
